Assay results published in ChEMBL document CHEMBL3407478, “Development of a series of aryl pyrimidine kynurenine monooxygenase inhibitors as potential therapeutic agents for the treatment of Huntington's disease” (J Med Chem, 2015).
Calls of active or inactive are those of the source. The calls are words filed in the database; no cut-off is given here.

Legend:
[1] = Aqueous solubility of the compound; format: physicochemical
[2] = Half life in Sprague-Dawley rat cortex at 10 mg equivalents/kg, po after 0.25 to 12 hrs; format: ADME, organism-based
In short: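 Nonfasted male Sprague-Dawley rats; single oral dose 10 mg equiv/kg as 2 mg equiv/mL solution in 10% hydroxypropyl-β-cyclodextrin. Cortex taken from nonperfused brains, sampled 0.25 to 12 h after dosing. Drug measured by LC-MS/MS; half-life derived from concentration-time profile.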

[3] = tested on: Plasma; test: Dose normalized AUC (0 to infinity) in BCRP knock out FVB/N mouse plasma at 5 mg equivalents/kg, iv by LC-MS/MS analysis; format: ADME, organism-based; settings: in vivo
In short: (§1)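 Male mice given a single 5 mg equiv/kg iv bolus: FVB wild type, Bcrp(−/−), Mdr1a/b(−/−) and Mdr1a/b(−/−)/Bcrp(−/−). Brain and plasma concentration–time profiles were used to derive dose-normalized AUC (0–infinity).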

[4] = tested on: Brain; test: Dose normalized Cmax in Sprague-Dawley rat brain at 12 mg equivalents/kg, po; format: ADME, tissue-based; settings: in vivo
[5] = tested on: Cortex; test: Dose normalized Cmax in Sprague-Dawley rat cortex at 10 mg equivalents/kg, po after 0.25 to 12 hrs; format: ADME, organism-based; settings: in vivo
In short: (§2)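 Male Sprague-Dawley rats given a single oral dose of 10 mg equiv/kg as a 2 mg equiv/mL solution in 10% hydroxypropyl-β-cyclodextrin. Plasma, liver, kidney, cortex, striatum and CSF levels were measured from 0.25 to 12 h. Brain tissue was taken from nonperfused brains. CSF AUCN covers 0–8 h because the elimination phase was undefined.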

[6] = tested on: Plasma; test: Dose normalized AUC (0 to infinity) in MDR1a knock out FVB/N mouse plasma at 5 mg equivalents/kg, iv by LC-MS/MS analysis; format: ADME, organism-based; settings: in vivo; in short: as §1
[7] = tested on: Plasma; test: Dose normalized AUC (0 to infinity) in Sprague-Dawley rat plasma at 10 mg equivalents/kg, po after 0.25 to 12 hrs; format: ADME, organism-based; settings: in vivo; in short: as §2
[8] = tested on: Brain; test: Dose normalized AUC (0 to infinity) in MDR1a knock out FVB/N mouse brain at 5 mg equivalents/kg, iv by LC-MS/MS analysis; format: ADME, organism-based; settings: in vivo; in short: as §1
[9] = tested on: Rattus norvegicus; test: Inhibition of KMO in Sprague-Dawley rat plasma assessed as time duration for reduction in 3-HK plasma level at 10 mg/kg, po by […] analysis; format: functional
In short: (§3)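 Sprague-Dawley rats given a single 10 mg/kg oral dose. KYN, 3-HK, KYNA and AA were quantified in plasma by LC-MS/MS at multiple time points.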

[10] = tested on: Rattus norvegicus; test: Inhibition of KMO in po dosed Sprague-Dawley rat plasma assessed as reduction in 3-hydroxykynurenice acid plasma level by […] analysis; format: functional, organism-based
[11] = Volume of distribution at steady state in Sprague-Dawley rat plasma at 6.2 mg equivalents/kg, iv; format: ADME, cell-free; settings: read-out: Vdss
In short: (§4)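 Nonfasted male Sprague-Dawley rats (300−370 g). Single iv tail-vein dose of 6.2 mg equiv/kg (1.24 mg equiv/mL in DMSO:PEG400:water 10:40:50) or oral gavage of 12 mg equiv/kg (1.20 mg equiv/mL in 10% hydroxypropyl-β-cyclodextrin). Terminal bleeds under isoflurane (N = 3) at 0.083−24 h; heparin plasma; tissues snap-frozen.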

[12] = tested on: Rattus norvegicus; test: Inhibition of KMO in Sprague-Dawley rat striatum brain microdialysate assessed as time duration for elevation in kynurenine level at 10 mg/kg, po by […] analysis; format: functional
In short: (§5)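 Freely moving Sprague-Dawley rats given 10 mg/kg po, with a microdialysis probe implanted in the striatum. Dialysate was sampled over 0–240 min for free compound and for KYN, KYNA, AA and 3-HK, quantified by LC-MS/MS. Metabolite changes were compared with t = 0 min by 2-way ANOVA.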

[13] = MRT in Sprague-Dawley rat plasma at 6.2 mg equivalents/kg, iv; format: ADME, cell-free; in short: as §4
[14] = tested on: Rattus norvegicus; test: Inhibition of KMO in Sprague-Dawley rat brain assessed as time duration for elevation in kynurenic acid plasma level at 10 mg/kg, po by […] analysis; format: functional
[15] = tested on: Plasma; test: Dose normalized Cmax in Sprague-Dawley rat plasma at 10 mg equivalents/kg, po after 0.25 to 12 hrs; format: ADME, organism-based; settings: in vivo; in short: as §2
[16] = tested on: Rattus norvegicus; test: Inhibition of KMO in Sprague-Dawley rat plasma assessed as time duration for elevation in kynurenine plasma level at 10 mg/kg, po by […] analysis; format: functional; in short: as §3
[17] = tested on: Cerebrospinal fluid; test: Dose normalized AUC (0 to infinity) in Sprague-Dawley rat CSF at 10 mg equivalents/kg, po after 0 to 8 hrs; format: ADME, organism-based; settings: in vivo; in short: as §2
[18] = tested on: Brain; test: Dose normalized AUC (0 to infinity) in Sprague-Dawley rat brain at 6.2 mg equivalents/kg, iv; format: ADME, tissue-based; settings: in vivo
[19] = biological target: Kynurenine 3-monooxygenase (Homo sapiens, UniProt O15229); test: Inhibition of human KMO transfected in CHO cells assessed as conversion of kynurenine to 3-hydroxykynurenine by LC-MS/MS analysis; format: cell-based
Sequence of Kynurenine 3-monooxygenase (O15229 whole entry): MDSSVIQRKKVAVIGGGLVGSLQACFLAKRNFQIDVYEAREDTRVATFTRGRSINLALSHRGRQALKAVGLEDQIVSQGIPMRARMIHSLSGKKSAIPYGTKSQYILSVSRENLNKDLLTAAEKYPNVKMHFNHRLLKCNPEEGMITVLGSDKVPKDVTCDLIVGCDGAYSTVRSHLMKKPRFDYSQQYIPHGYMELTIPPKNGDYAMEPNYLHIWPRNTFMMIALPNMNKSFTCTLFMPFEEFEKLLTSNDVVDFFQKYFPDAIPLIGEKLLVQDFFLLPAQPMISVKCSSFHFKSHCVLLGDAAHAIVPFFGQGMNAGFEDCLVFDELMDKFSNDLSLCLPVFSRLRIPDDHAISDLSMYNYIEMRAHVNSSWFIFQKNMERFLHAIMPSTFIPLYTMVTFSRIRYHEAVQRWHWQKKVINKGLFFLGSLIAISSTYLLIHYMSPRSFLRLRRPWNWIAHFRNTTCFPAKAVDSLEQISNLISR

[20] = Tmax in Sprague-Dawley rat CSF at 10 mg equivalents/kg, po after 0.25 to 12 hrs; format: ADME, organism-based, Cerebrospinal fluid
In short: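 Fed male Sprague-Dawley rats given a single oral dose of 10 mg equiv/kg as 2 mg equiv/mL in 10% hydroxypropyl-β-cyclodextrin. Plasma, CSF, kidney, liver, and cortex and striatum from nonperfused brains sampled from 0.25 to 12 h.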

[21] = tested on: Kidney; test: Dose normalized Cmax in Sprague-Dawley rat kidney at 10 mg equivalents/kg, po after 0.25 to 12 hrs; format: ADME, organism-based; settings: in vivo; in short: as §2
[22] = tested on: Brain; test: Dose normalized AUC (0 to infinity) in BCRP knock out FVB/N mouse brain at 5 mg equivalents/kg, iv by LC-MS/MS analysis; format: ADME, organism-based; settings: in vivo; in short: as §1
[23] = Fraction unbound in mouse plasma; format: ADME, cell-free
[24] = Half life in Sprague-Dawley rat brain at 12 mg equivalents/kg, po; format: ADME, tissue-based
[25] = AUC (0 to 240 mins) in Sprague-Dawley rat striatal extracellular fluid at 10 mg/kg, po by […] analysis; format: ADME, organism-based; parameters: time < 4 hr, dose 10 mg/kg, route oral; in short: as §5
[26] = Clearance in Sprague-Dawley rat plasma at 6.2 mg equivalents/kg, iv; format: ADME, cell-free
[27] = tested on: Rattus norvegicus; test: Inhibition of KMO in Sprague-Dawley rat striatum brain microdialysate assessed as time duration for elevation in 3-hydroxykynurenice acid level by 2-fold at 10 mg/kg, po by […] analysis; format: functional; in short: as §5
[28] = Half life in Sprague-Dawley rat plasma at 12 mg equivalents/kg, po; format: ADME, cell-free
[29] = Half life in Sprague-Dawley rat kidney at 10 mg equivalents/kg, po after 0.25 to 12 hrs; format: ADME, organism-based; in short: as §2
[30] = Lipophilicity, log P of the compound at pH 7; format: physicochemical; settings: buffer
[31] = Half life at steady state in Sprague-Dawley rat plasma at 6.2 mg equivalents/kg, iv; format: ADME, cell-free
[32] = tested on: Brain; test: Dose normalized AUC (0 to infinity) in Sprague-Dawley rat brain at 12 mg equivalents/kg, po; format: ADME, tissue-based; settings: in vivo
[33] = Fraction unbound in rat plasma; format: ADME, cell-free
[34] = tested on: Cortex; test: Dose normalized AUC (0 to infinity) in Sprague-Dawley rat cortex at 10 mg equivalents/kg, po after 0.25 to 12 hrs; format: ADME, organism-based; settings: in vivo; in short: as §2
[35] = tested on: Rattus norvegicus; test: Inhibition of KMO in Sprague-Dawley rat plasma assessed as time duration for elevation in anthranilic acid plasma level at 10 mg/kg, po by […] analysis; format: functional; in short: as §3
[36] = Tmax in Sprague-Dawley rat brain at 6.2 mg equivalents/kg, iv; format: ADME, tissue-based; in short: as §4

solubility [1]: > 1000 µg/mL
half-life [2]: 1.9 h
AUC/dose [3]: 3.6 µM·kg·h/mg
Cmax/dose [4]: 0.035 µM·kg/mg
Cmax/dose [5]: 0.03 µM·kg/mg
AUC/dose [6]: 2.6 µM·kg·h/mg
AUC/dose [7]: 5.3 µM·kg·h/mg
AUC/dose [8]: 0.073 µM·kg·h/mg
Vd [11]: 0.32 L/kg
MRT [13]: 1.1 h
Cmax/dose [15]: 2.6 µM·kg/mg
AUC/dose [17]: 0.014 µM·kg·h/mg
AUC/dose [18]: 0.23 µM·kg·h/mg
IC50 [19]: 8 nM
Tmax [20]: 0.5 h
Cmax/dose [21]: 26 µM·kg/mg
AUC/dose [22]: 0.17 µM·kg·h/mg
fraction unbound [23]: 0.036
half-life [24]: 1.7 h
AUC(0-t) at 4 h [25]: 0.066 µM·h
clearance [26]: 4.83 mL/min/kg
half-life [28]: 2.4 h
half-life [29]: 2 h
logD [30]: 0.9
half-life [31]: 1.8 h
AUC/dose [32]: 0.12 µM·kg·h/mg
fraction unbound [33]: 0.05
AUC/dose [34]: 0.056 µM·kg·h/mg
Tmax [36]: 4.98 min
SMILES: O=C(O)c1cc(-c2ccc(OC3CC3)c(Cl)c2)ncn1
Time [9]: 8 h
inhibition [10]: Active
Time [12]: 40 min
Time [14]: >=4 hr
Time [16]: 8 h
Time [27]: 160 min
Time [35]: 8 h
